Reference: ChEMBL document CHEMBL2169831 (J Med Chem, 2011)
Calls of active or inactive are those of the source. No cut-off for these calls is given here.

Legend:
[1] = Drug degradation in 0.1 M phosphate buffer at pH 7.4 assessed as human butyrylcholinestase-mediated compound hydrolysis rate at 50 uM during first 1 min by spectrophotometric analysis; settings: pH 7.4, 1 min
[2] = Binding affinity to Xenopus laevis oocyte CNGA1/CNGB1 assessed as inhibition of 2 mM cGMP-induced currents at +50 mV potential at 5 uM by patch-clamp method; settings: read-out: Kd(app)
How it was run: (§1)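 Rod CNGA1 plus CNGB1 cRNA (2:1; 33 ng plus 67 ng) co-injected into stage IV–V Xenopus oocytes, held at 16–18 °C. Inside-out excised patches recorded 3–7 days after injection. Channels were maximally activated with 2 mM cGMP, and compound was added. Steps ran from 0 to −50 and +50 mV. Currents with no cGMP were subtracted, and KD was fitted to a single-site block equation (mean ± SD).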

[3] = Binding affinity to Xenopus laevis oocyte CNGA1/CNGB1 assessed as inhibition of 2 mM cGMP-induced currents at -50 mV potential at 5 uM by patch-clamp method; settings: read-out: Kd(app)
How it was run: as §1

[4] = organism: Xenopus laevis; test: Inhibition of Xenopus laevis oocyte CNGA1/CNGB1 assessed as inhibition of cGMP-induced currents at +50 mV potential at 1 uM by patch-clamp method in presence of 100 uM cGMP
How it was run: (§2)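 Heteromeric rod CNG channels from oocytes co-injected with CNGA1 and CNGB1 cRNA (33 ng:67 ng, 2:1), held at 16–18 °C and recorded 3–7 days later. Excised inside-out patches were stepped from 0 to −50 to +50 mV with sub-saturating cGMP (50 or 100 µM), with or without blocker. Currents without cGMP were subtracted and filtered at 300 Hz. Block was read at +50 mV.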

[5] = organism: Xenopus laevis; test: Inhibition of Xenopus laevis oocyte CNGA1/CNGB1 assessed as inhibition of cGMP-induced currents at +50 mV potential at 1 uM by patch-clamp method in presence of 50 uM cGMP
How it was run: as §2

[6] = organism: Xenopus laevis; test: Inhibition of Xenopus laevis oocyte CNGA1/CNGB1 assessed as inhibition of currents at +50 mV potential at 2 uM by patch-clamp method in presence of 100 uM cGMP
How it was run: as §2

[7] = organism: Xenopus laevis; test: Inhibition of Xenopus laevis oocyte CNGA1/CNGB1 assessed as inhibition of currents at +50 mV potential at 2 uM by patch-clamp method in presence of 50 uM cGMP
How it was run: as §2

| Structure (SMILES) | Drug degradation [1] | Kd [2] | Kd [3] | inhibition [4] | inhibition [5] | inhibition [6] | inhibition [7] |
| --- | --- | --- | --- | --- | --- | --- | --- |
| CCCCNc1ccc(C(=O)NCCN(C)C)cc1 | 8.4 nmol/min/mg | 4400 nM | 28.6 µM | – | – | – | – |
| CCCCNc1ccc(C(=S)NCCN(C)C)cc1 | – | 600 nM | 3.9 µM | – | – | – | – |
| CCCCNc1ccc(C(=O)OCCN(C)C)cc1 [TETRACAINE] | 132 nmol/min/mg | – | – | Active | Active | Active | Active |
| CCCCCCCCNc1ccc(C(=O)OCCN(C)C)cc1 | 213 nmol/min/mg | 1000 nM | 2.4 µM | Active | Active | Active | Active |
| CCCCCCCCNc1ccc(C(=O)NCCN(C)C)cc1 | 1.2 nmol/min/mg | – | – | – | – | – | – |
| CCCCCCCCNc1ccc(C(=S)NCCN(C)C)cc1 | – | 700 nM | 1.8 µM | – | – | – | – |
